Measured values from ChEMBL document CHEMBL1139032, “Design and modular parallel synthesis of a MCR derived alpha-helix mimetic protein-protein interaction inhibitor scaffold” (Bioorg Med Chem Lett, 2006).
The source made the active and inactive calls. The calls are words filed in the database; no cut-off is given here.

Experiments:
Bcl-2-like protein 2 = molecular target: T1, Bcl-2-like protein 2 (Homo sapiens, UniProt Q92843); test: Inhibition of Bclw by FP assay
T1 sequence (Q92843 whole entry): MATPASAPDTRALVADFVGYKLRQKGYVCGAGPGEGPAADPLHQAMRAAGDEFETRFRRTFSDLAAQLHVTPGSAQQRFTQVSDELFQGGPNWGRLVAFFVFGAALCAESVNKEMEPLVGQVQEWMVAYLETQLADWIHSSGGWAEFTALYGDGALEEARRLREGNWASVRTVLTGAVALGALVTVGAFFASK
Method in brief: (§1)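 Run in 20 mM potassium phosphate pH 7.4 with 1 mM EDTA, 50 mM NaCl and 0.05% Pluronic F-68, at 10% final DMSO. Polarization read at ex 485/em 535 nm after 2 h at room temperature.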

[1] = molecular target: Apoptosis regulator Bcl-2 (Homo sapiens) (UniProt P10415); test: Inhibition of Bcl2 by FP assay; method in brief: as §1
[2] = molecular target: Bcl-2-like protein 1 (Homo sapiens) (UniProt Q07817); test: Inhibition of BclXL by FP assay; method in brief: as §1
HL-60 = test: Antiproliferative activity against HL60 cells by WST-1 assay; settings: Homo sapiens

Chain of Bcl-2-like protein 1 (Homo sapiens) (Q07817 whole entry): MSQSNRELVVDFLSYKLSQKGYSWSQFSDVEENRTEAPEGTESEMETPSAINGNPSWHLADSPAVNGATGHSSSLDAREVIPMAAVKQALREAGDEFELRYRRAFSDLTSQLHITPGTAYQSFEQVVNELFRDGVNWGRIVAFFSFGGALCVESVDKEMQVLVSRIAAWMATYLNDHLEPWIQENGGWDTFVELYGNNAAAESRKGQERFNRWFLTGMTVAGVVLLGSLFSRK
Chain of Apoptosis regulator Bcl-2 (Homo sapiens) (P10415 whole entry): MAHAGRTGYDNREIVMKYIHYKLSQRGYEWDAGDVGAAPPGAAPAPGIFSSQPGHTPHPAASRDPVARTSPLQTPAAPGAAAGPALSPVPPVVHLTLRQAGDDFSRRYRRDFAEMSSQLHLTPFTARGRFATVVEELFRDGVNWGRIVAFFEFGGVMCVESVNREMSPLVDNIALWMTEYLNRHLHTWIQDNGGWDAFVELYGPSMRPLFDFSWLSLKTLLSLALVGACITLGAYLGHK

| SMILES | IC50 (Bcl-2-like protein 2) | Activity [1] | Activity [2] | GI50 (HL-60) |
| --- | --- | --- | --- | --- |
| CCCCc1c(-c2ccccc2OC)ncn1Cc1cccc(-c2ccccc2)c1 | 26.9 µM | inactive | inactive | 13 µM |
| CCCCc1c(-c2ccccc2Oc2ccccc2)ncn1CCc1ccccc1OC | 8.09 µM | inactive | inactive | 9.43 µM |
| CCCc1c(-c2ccccc2Oc2ccccc2)ncn1Cc1ccccc1OC | 14 µM | inactive | inactive | 12.5 µM |
